{
  "source": "ChEMBL document CHEMBL2401693",
  "about": "“Chromatographic separation of piracetam and its metabolite in a mixture of microsomal preparations, followed by an MS/MS analysis” (Eur J Med Chem, 2013)",
  "key": {"Liver microsomes [1]": {"system": "Liver microsomes", "test": "Drug metabolism in human liver microsomes assessed as Metabolite M1 formation after 50 mins by UPLC-MS/MS analysis", "format": "ADME, Microsome", "outline": "(§1)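 Pooled human liver microsomes (30 donors), 0.5 mg protein/ml, in 50 mM Tris-HCl pH 7.4 with 5 mM MgCl2 and 50 mM piracetam (final 500 µL), triplicate tubes, 37 °C with shaking. After 10-min preincubation, reaction started with 2 mM NADPH. Stopped with cold ethyl acetate at the stated time, then centrifuged, reconstituted in mobile phase and analysed by UPLC-MS/MS.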"}, "Liver microsomes [2]": {"system": "Liver microsomes", "test": "Drug metabolism in human liver microsomes assessed as Metabolite M1 formation after 40 mins by UPLC-MS/MS analysis", "format": "ADME, Microsome", "outline": "as §1"}, "Liver microsomes [3]": {"system": "Liver microsomes", "test": "Drug metabolism in human liver microsomes assessed as Metabolite M1 formation after 30 mins by UPLC-MS/MS analysis", "format": "ADME, Microsome", "details": "0.5 h", "outline": "as §1"}, "Liver microsomes [4]": {"system": "Liver microsomes", "test": "Drug metabolism in human liver microsomes assessed as Metabolite M1 formation after 20 mins by UPLC-MS/MS analysis", "format": "ADME, Microsome", "outline": "as §1"}, "Liver microsomes [5]": {"system": "Liver microsomes", "test": "Drug metabolism in human liver microsomes assessed as Metabolite M1 formation after 10 mins by UPLC-MS/MS analysis", "format": "ADME, Microsome", "outline": "as §1"}, "Liver microsomes [6]": {"system": "Liver microsomes", "test": "Metabolic stability in human liver microsomes assessed as retention time by UPLC-MS/MS analysis", "format": "ADME, Microsome", "outline": "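UPLC on BEH column (1.7 µm) at 30 °C, isocratic acetonitrile/10 mM ammonium acetate pH 5.0 (15:85), 0.3 ml/min, 5 µL injection, PDA 209 nm with Q-TOF ESI positive mode.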"}, "Rattus norvegicus [7]": {"system": "Rattus norvegicus", "test": "[…] in Wistar rat assessed as Metabolite M1 at 50 mg/kg, po", "format": "ADME, organism-based", "design": "dose 50 mg/kg, route oral", "details": "in vivo"}, "Rattus norvegicus [8]": {"system": "Rattus norvegicus", "test": "Apparent elimination half life in Wistar rat assessed as Metabolite M1 at 50 mg/kg, po", "format": "ADME, organism-based", "design": "dose 50 mg/kg, route oral", "details": "in vivo"}, "Rattus norvegicus [9]": {"system": "Rattus norvegicus", "test": "Clearance in Wistar rat assessed as Metabolite M1 at 50 mg/kg, po", "format": "ADME, organism-based", "design": "dose 50 mg/kg, route oral", "details": "in vivo"}, "Rattus norvegicus [10]": {"system": "Rattus norvegicus", "test": "AUC (0 to infinity) in Wistar rat assessed as Metabolite M1 at 50 mg/kg, po", "format": "ADME, organism-based, Plasma", "design": "dose 50 mg/kg, route oral, time infinity", "details": "in vivo"}, "Rattus norvegicus [11]": {"system": "Rattus norvegicus", "test": "Tmax in Wistar rat assessed as Metabolite M1 at 50 mg/kg, po", "format": "ADME, organism-based", "design": "dose 50 mg/kg, route oral", "details": "in vivo"}, "Rattus norvegicus [12]": {"system": "Rattus norvegicus", "test": "AUC (0 to t) in Wistar rat assessed as Metabolite M1 at 50 mg/kg, po", "format": "ADME, organism-based, Plasma", "design": "dose 50 mg/kg, route oral", "details": "in vivo"}, "Rattus norvegicus [13]": {"system": "Rattus norvegicus", "test": "Cmax in Wistar rat assessed as Metabolite M1 at 50 mg/kg, po", "format": "ADME, organism-based", "design": "dose 50 mg/kg, route oral", "details": "in vivo"}, "Plasma [14]": {"system": "Plasma", "test": "Stability in rat plasma assessed as metabolite M1 at 180 ng/ml after 10 days at -80 degC", "format": "ADME, cell-free", "details": "240 h", "outline": "(§2)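 M1 spiked into drug-free rat plasma at QC low and high levels, six replicates per level; extracted with ethyl acetate, UPLC-MS/MS. Conditions: bench top room temperature, frozen storage, three freeze–thaw cycles (frozen ≥12 h each), processed samples in autosampler. Stable if accuracy and precision within 15%; reported as % nominal and RSD.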"}, "Plasma [15]": {"system": "Plasma", "test": "Stability in rat plasma assessed as Metabolite M1at 20 ng/ml after 10 days at -80 degC", "format": "ADME, cell-free", "details": "240 h", "outline": "as §2"}, "Plasma [16]": {"system": "Plasma", "test": "Stability in rat plasma assessed as metabolite M1 at 180 ng/ml after 24 hrs by autosampler analysis", "format": "ADME, cell-free", "outline": "as §2"}, "Plasma [17]": {"system": "Plasma", "test": "Stability in rat plasma assessed as Metabolite M1at 20 ng/ml after 24 hrs by autosampler analysis", "format": "ADME, cell-free", "outline": "as §2"}, "Plasma [18]": {"system": "Plasma", "test": "Stability in rat plasma assessed as metabolite M1 at 180 ng/ml during three freeze-thaw cycles", "format": "ADME, cell-free", "outline": "as §2"}, "Plasma [19]": {"system": "Plasma", "test": "Stability in rat plasma assessed as metabolite M1 at 180 ng/ml after 30 days at -20 degC", "format": "ADME, cell-free", "details": "720 h", "outline": "as §2"}, "Plasma [20]": {"system": "Plasma", "test": "Stability in rat plasma assessed as Metabolite M1at 20 ng/ml during three freeze-thaw cycles", "format": "ADME, cell-free", "outline": "as §2"}, "Plasma [21]": {"system": "Plasma", "test": "Stability in rat plasma assessed as metabolite M1 at 180 ng/ml after 2 hrs at room temperature", "format": "ADME, cell-free", "outline": "as §2"}, "Plasma [22]": {"system": "Plasma", "test": "Stability in rat plasma assessed as Metabolite M1at 20 ng/ml after 30 days at -20 degC", "format": "ADME, cell-free", "details": "720 h", "outline": "as §2"}, "Plasma [23]": {"system": "Plasma", "test": "Stability in rat plasma assessed as Metabolite M1at 20 ng/ml after 2 hrs at room temperature", "format": "ADME, cell-free", "outline": "as §2"}, "Liver microsomes [24]": {"system": "Liver microsomes", "test": "Metabolic stability in human liver microsomes assessed as compound remaining after 50 mins by UPLC-MS/MS analysis", "format": "ADME, Microsome"}, "Liver microsomes [25]": {"system": "Liver microsomes", "test": "Metabolic stability in human liver microsomes assessed as compound remaining after 40 mins by UPLC-MS/MS analysis", "format": "ADME, Microsome"}, "Liver microsomes [26]": {"system": "Liver microsomes", "test": "Metabolic stability in human liver microsomes assessed as compound remaining after 30 mins by UPLC-MS/MS analysis", "format": "ADME, Microsome", "details": "0.5 h"}, "Liver microsomes [27]": {"system": "Liver microsomes", "test": "Metabolic stability in human liver microsomes assessed as compound remaining after 20 mins by UPLC-MS/MS analysis", "format": "ADME, Microsome"}, "Liver microsomes [28]": {"system": "Liver microsomes", "test": "Metabolic stability in human liver microsomes assessed as compound remaining after 10 mins by UPLC-MS/MS analysis", "format": "ADME, Microsome"}},
  "data": [
    {"smiles": "O=C(O)CN1CCCC1=O", "values": [
      {"measurement": "Drug metabolism", "setting": "Liver microsomes [1]", "result": 13.89, "unit": "µM"},
      {"measurement": "Drug metabolism", "setting": "Liver microsomes [2]", "result": 9.23, "unit": "µM"},
      {"measurement": "Drug metabolism", "setting": "Liver microsomes [3]", "result": 6.45, "unit": "µM"},
      {"measurement": "Drug metabolism", "setting": "Liver microsomes [4]", "result": 4.79, "unit": "µM"},
      {"measurement": "Drug metabolism", "setting": "Liver microsomes [5]", "result": 2.42, "unit": "µM"},
      {"measurement": "Retention_time", "setting": "Liver microsomes [6]", "result": 2.042, "unit": "min"}
    ]},
    {"smiles": "NC(=O)CN1CCCC1=O", "note": "[PIRACETAM]", "values": [
      {"measurement": "MRT", "setting": "Rattus norvegicus [7]", "result": 5.542, "unit": "h"},
      {"measurement": "betat1/2(app)", "setting": "Rattus norvegicus [8]", "result": 3.652, "unit": "h"},
      {"measurement": "CL", "setting": "Rattus norvegicus [9]", "result": 887.3, "unit": "mL/min/kg"},
      {"measurement": "AUC", "setting": "Rattus norvegicus [10]", "result": 939.178, "unit": "µg·h/mL"},
      {"measurement": "Tmax", "setting": "Rattus norvegicus [11]", "result": 1, "unit": "h"},
      {"measurement": "AUCt", "setting": "Rattus norvegicus [12]", "result": 928.445, "unit": "µg·h/mL"},
      {"measurement": "Cmax", "setting": "Rattus norvegicus [13]", "result": 155.39, "unit": "ng/mL"},
      {"measurement": "Drug metabolism", "setting": "Plasma [14]", "result": 179.13, "unit": "ng/mL"},
      {"measurement": "Drug metabolism", "setting": "Plasma [15]", "result": 18.853, "unit": "ng/mL"},
      {"measurement": "Drug metabolism", "setting": "Plasma [16]", "result": 178.753, "unit": "ng/mL"},
      {"measurement": "Drug metabolism", "setting": "Plasma [17]", "result": 19.043, "unit": "ng/mL"},
      {"measurement": "Drug metabolism", "setting": "Plasma [18]", "result": 178.42, "unit": "ng/mL"},
      {"measurement": "Drug metabolism", "setting": "Plasma [19]", "result": 179.123, "unit": "ng/mL"},
      {"measurement": "Drug metabolism", "setting": "Plasma [20]", "result": 18.88, "unit": "ng/mL"},
      {"measurement": "Drug metabolism", "setting": "Plasma [21]", "result": 178.883, "unit": "ng/mL"},
      {"measurement": "Drug metabolism", "setting": "Plasma [22]", "result": 18.787, "unit": "ng/mL"},
      {"measurement": "Drug metabolism", "setting": "Plasma [23]", "result": 19.347, "unit": "ng/mL"},
      {"measurement": "Stability", "setting": "Liver microsomes [24]", "result": 36.22, "unit": "µM"},
      {"measurement": "Stability", "setting": "Liver microsomes [25]", "result": 40.56, "unit": "µM"},
      {"measurement": "Stability", "setting": "Liver microsomes [26]", "result": 43.78, "unit": "µM"},
      {"measurement": "Stability", "setting": "Liver microsomes [27]", "result": 45.66, "unit": "µM"},
      {"measurement": "Stability", "setting": "Liver microsomes [28]", "result": 47.56, "unit": "µM"},
      {"measurement": "Retention_time", "setting": "Liver microsomes [6]", "result": 2.726, "unit": "min"}
    ]}
  ]
}
